Results collected from several papers.
Compare with care: the assays were run in different laboratories.
FLT3 D835V/ITD: Receptor-type tyrosine-protein kinase FLT3 (FLT3, Homo sapiens, UniProt P36888, D835V/ITD)
FLT3 D835V: Receptor-type tyrosine-protein kinase FLT3 (FLT3, Homo sapiens, UniProt P36888, D835V)
FLT3 K663Q: Receptor-type tyrosine-protein kinase FLT3 (FLT3, Homo sapiens, UniProt P36888, K663Q)
FLT3: Receptor-type tyrosine-protein kinase FLT3 (FLT3, Homo sapiens, UniProt P36888)
FLT3 R834Q: Receptor-type tyrosine-protein kinase FLT3 (FLT3, Homo sapiens, UniProt P36888, R834Q)
FLT3 ITD: Receptor-type tyrosine-protein kinase FLT3 (FLT3, Homo sapiens, UniProt P36888, ITD)
FLT3 N841I: Receptor-type tyrosine-protein kinase FLT3 (FLT3, Homo sapiens, UniProt P36888, N841I)
FLT3 D835Y: Receptor-type tyrosine-protein kinase FLT3 (FLT3, Homo sapiens, UniProt P36888, D835Y)
FLT3 autoinhibited: Receptor-type tyrosine-protein kinase FLT3, autoinhibited (FLT3, Homo sapiens, UniProt P36888)

| Compound | target | effect on | method | tested at | remaining binding [%] |
| --- | --- | --- | --- | --- | --- |
| NS(=O)(=O)c1cc(NC(=O)C2(c3ccccc3Cl)CC2)ccc1Oc1cccc(Cl)c1 | Receptor-type tyrosine-protein kinase FLT3 (FLT3, Homo sapiens, UniProt P36888, F691L/ITD) | cell-free assay | competition with immobilised ligand | 1 µM | 100 |
| Cc1cnc(Nc2ccc(C(=O)N3CCC(N4CCCC4)CC3)cc2)nc1-c1cc2ccccc2s1 | FLT3 D835V/ITD | binding | competition with immobilised ligand | 1 µM | 0.9 |
| COc1ccnn2ncc(-c3ccnc(N(C)C)n3)c12 | FLT3 D835V | binding |  | 1 µM | 81 |
| O=C(NCCCN1CCOCC1)c1ccc(Nc2nccc(-c3cc4ccccc4s3)n2)cc1 | FLT3 K663Q | binding | competition with immobilised ligand | 1 µM | 35 |
| CC(C)(C)c1ccc(-c2nc(CBr)nn2-c2cccc(O)c2)cc1 | FLT3 | cell-free assay | competition with immobilised ligand | 10 µM | 82 |
| CN(CCCC(F)(F)F)c1nccc(-c2cnn3ncccc23)n1 | FLT3 K663Q | binding |  | 1 µM | 88 |
| C=CC(=O)N1CCC(C(=O)NCC(=O)N2CCN(c3nc(-c4cnc(N)nc4C(F)F)nc(N4CCOCC4)n3)CC2)CC1 | FLT3 D835V | binding | competition with immobilised ligand | 1 µM | 61 |
| O=C(O)[C@H]1[C@H](Cn2nnc3ccccc3c2=O)CC[C@@H]1C(=O)c1ccc(OCCC2CCOCC2)cc1 | FLT3 R834Q | cell-free assay | competition with immobilised ligand | 1 µM | 96 |
| O=C(NCCCN1CCOCC1)c1ccc(Nc2ncc(Cl)c(-c3ccc(Cl)s3)n2)cc1 | FLT3 ITD | binding | competition with immobilised ligand | 1 µM | 0.75 |
| O=C(NCCCC1CCCCC1)c1ccc(CNC(=O)c2cnn(-c3ccccc3)c2C(F)(F)F)cc1 | FLT3 R834Q | cell-free assay | competition with immobilised ligand | 0.1 µM | 100 |
| O=C(Nc1c[nH]nc1C(=O)NC1CCNCC1)c1cc(F)cc(F)c1 | FLT3 | binding | competition with immobilised ligand | 1 µM | 100 |
| c1cncc(-c2cccc(Nc3nccc(NC4CCCCC4)n3)c2)c1 | FLT3 N841I | binding | competition with immobilised ligand | 10 µM | 1.6 |
| COc1ccc2cc(OCC3(C(=O)O)CN(C(=O)c4ccc(F)cc4)C3)ccc2c1 | FLT3 R834Q | cell-free assay | competition with immobilised ligand | 1 µM | 100 |
| Nc1ncc2c(n1)-c1c([nH]c3ccc(C#CC4CC4)cc13)CCCC2 | FLT3 | binding | competition with immobilised ligand | 1 µM | 96 |
| F[C@@H]1CCN(c2nccc(-c3cnn4ncccc34)n2)C1 | FLT3 D835V | binding |  | 1 µM | 84 |
| O=C(NCC1CCOCC1)c1n[nH]cc1NC(=O)c1c(F)cccc1F | FLT3 D835Y | binding | competition with immobilised ligand | 1 µM | 89 |
| O=C(NC1CCC1)c1ccc2nc(-c3cccc(NS(=O)(=O)NCCN4CCCCC4)c3)cn2c1 | FLT3 ITD | cell-free assay | competition with immobilised ligand | 10 µM | 100 |
| COc1ncc2cc3ccccc3nc2c1C#N | FLT3 D835Y | cell-free assay | competition with immobilised ligand | 5 µM | 92 |

| Compound | target | effect on | method | tested at | remaining binding [%] |
| --- | --- | --- | --- | --- | --- |
| O=C(c1ccc(Nc2ncc(Cl)c(-c3ccc(Cl)s3)n2)cc1)N1CCC(N2CCCC2)CC1 | FLT3 D835V/ITD | binding | competition with immobilised ligand | 1 µM | 1.1 |
| CN(C)c1nccc(-c2cnn3ncccc23)n1 | FLT3 D835Y | binding |  | 1 µM | 100 |
| O=C(c1ccc(Nc2nccc(-c3cc4ccccc4s3)n2)cc1)N1CCC(N2CCCC2)CC1 | FLT3 R834Q | binding | competition with immobilised ligand | 1 µM | 30 |
| N[C@H]1CCN(c2nccc(-c3cnn4ncccc34)n2)C1 | FLT3 D835V | binding |  | 1 µM | 61 |
| CCN1CCN(Cc2ccc(C(=O)Nc3ccc(C)c(Oc4ccc5c(c4)CC(=O)N5)c3)cc2C(F)(F)F)CC1 | FLT3 autoinhibited | binding | competition with immobilised ligand | 1 µM | 100 |
| CN1CCN(c2ccc(Nc3nccc(-c4cccc([N+](=O)[O-])c4)n3)cc2C(F)(F)F)CC1 | FLT3 D835Y | binding |  | 10 µM | 0 |
| O=C(Nc1cnc(Oc2ccc(F)cc2)nc1)N1CCc2ncccc2[C@@H]1c1ccc(F)cc1 | FLT3 autoinhibited | cell-free assay | competition with immobilised ligand | 1 µM | 90 |
| Cc1cnn2ncc(-c3ccnc(N(C)C)n3)c2c1 | FLT3 K663Q | binding |  | 1 µM | 100 |
| COc1cc(-c2cn(C3CCc4ccccc4N(CC(F)(F)F)C3=O)nn2)ccc1-n1ccc(C)n1 (centres unmarked) | FLT3 | cell-free assay | competition with immobilised ligand | 1 µM | 85 |
| CN1CCN(c2ccc(Nc3nccc(-c4ccccc4)n3)cc2C(F)(F)F)CC1 | FLT3 N841I | binding |  | 10 µM | 3.5 |
| FC(F)(F)c1ccc2c(c1)nc(-c1cccnc1)n2C1CC1 | FLT3 | cell-free assay | competition with immobilised ligand | 1 µM | 93 |
| COc1cnc(Nc2cccc(S(N)(=O)=O)c2)nc1N1CCN(c2ccccc2)CC1 | FLT3 D835V | binding | competition with immobilised ligand | 1 µM | 49 |
| C[C@@H]1CCN(c2nccc(-c3cnn4ncccc34)n2)C1 | FLT3 | binding |  | 1 µM | 100 |
| CNC(=O)[C@@H]1CC[C@@H](n2c(-c3ccc4cnccc4c3)nc3ccc(C(=O)NCc4cccc(C(N)=O)c4)cc32)C1 | FLT3 D835Y | binding | competition with immobilised ligand | 1 µM | 100 |
| C[C@@H](c1ccc(-n2cnc3c(N)ncnc32)cc1)N1CCc2nn(C)c(Cc3ccccc3)c2C1=O | FLT3 K663Q | binding | competition with immobilised ligand | 0.1 µM | 77 |
| CO[C@@H](C)c1c(Nc2ccc([C@H](N(C)C(=O)C3CCS(=O)(=O)CC3)C(F)(F)F)cc2)cnc2cc(Cl)nn12 | FLT3 D835Y | cell-free assay | competition with immobilised ligand | 1 µM | 59 |
| COc1cnc(Nc2cccc(S(N)(=O)=O)c2)nc1N1CCN(c2ccccc2)C(=O)C1 | Receptor-type tyrosine-protein kinase FLT3 (FLT3, Homo sapiens, UniProt P36888, D835H) | binding | competition with immobilised ligand | 1 µM | 93 |
